A word on the IC50: it is the concentration that gives 50% inhibition. Read a high IC50 as weaker potency in that assay. By chromatographic logD is commonly meant lipophilicity estimated from chromatographic retention. Low values mean a more hydrophilic compound, high ones a more lipophilic compound. Broadly, the AUC(0-inf) is total exposure, with the tail of the curve extrapolated. Read a low AUC(0-inf) as less exposure. One may read the solubility as how much of the substance goes into solution per volume. A high value points to a readily soluble substance. As a reminder, the CL/F is the apparent clearance, not corrected for the fraction that reaches the circulation.

Values after ≈ are worked out from the molar mass of the structure shown.

The values that follow come from ChEMBL document CHEMBL3997808 (J Med Chem, 2017).

Series [1] concerns the target T1, Receptor-interacting serine/threonine-protein kinase 1 (Homo sapiens, UniProt Q13546).
T1 sequence (Q13546 whole entry): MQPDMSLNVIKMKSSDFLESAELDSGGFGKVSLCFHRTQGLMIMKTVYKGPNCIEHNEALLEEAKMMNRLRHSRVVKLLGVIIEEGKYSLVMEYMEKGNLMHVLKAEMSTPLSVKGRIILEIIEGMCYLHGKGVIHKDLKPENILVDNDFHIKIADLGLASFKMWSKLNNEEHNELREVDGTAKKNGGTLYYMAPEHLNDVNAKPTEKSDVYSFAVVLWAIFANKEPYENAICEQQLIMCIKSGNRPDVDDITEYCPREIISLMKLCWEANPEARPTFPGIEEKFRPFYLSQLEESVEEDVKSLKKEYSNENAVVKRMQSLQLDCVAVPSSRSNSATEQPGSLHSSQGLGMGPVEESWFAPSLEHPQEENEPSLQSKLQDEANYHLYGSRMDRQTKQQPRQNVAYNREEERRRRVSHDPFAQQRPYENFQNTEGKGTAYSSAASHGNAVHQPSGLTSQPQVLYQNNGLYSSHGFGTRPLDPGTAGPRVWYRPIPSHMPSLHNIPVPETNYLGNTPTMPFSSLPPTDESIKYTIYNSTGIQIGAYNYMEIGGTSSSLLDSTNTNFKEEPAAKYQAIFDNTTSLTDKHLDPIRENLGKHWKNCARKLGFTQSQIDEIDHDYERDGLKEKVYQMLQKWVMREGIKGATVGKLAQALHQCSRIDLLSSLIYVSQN
In words: Displacement of (14-(2-{[3-({2-{[4-(cyanomethyl)phenyl]amino}-6-[(5-cyclopropyl-1H-pyrazol-3-yl)-amino]-4-pyrimidinyl}amino)propyl]amino}-2-oxoethyl)-16,16,18,18-tetramethyl-6,7,7a,8a,9,10,16,18-octahydrobenzo[2'',3'']indolizino-[8'',7'':5',6']pyrano[3',2':3,4]pyrido[1,2-a]indol-5-ium-2-sulfonate from human RIP1 (1 to 375 residues) expressed in baculovirus infected insect cells measured for 50 min.

A short description of series [2]: Lipophilicity, log D of the compound at pH 7.4 by RP-HPLC method. In kind it is physicochemical. The following applies: buffer. The method in brief:
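Chromatographic hydrophobicity index (CHI) log D at pH 7.4, calculated from the retention time in a fast-gradient reverse-phase HPLC run.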

Series [3] in a line: (§1) AUC (0 to infinity) in rat at 2 mg/kg, po. It counts as ADME, organism-based. Also noted: dose 2 mg/kg, route oral, time infinity. As to conditions: in vivo.
For series [4], the target named is T1, Receptor-interacting serine/threonine-protein kinase 1. In words: Inhibition of human RIP1 (1 to 375 residues) expressed in baculovirus infected insect cells preincubated for 1 hr followed by ATP addition measured after 5 hrs by ADP-Glo luminescence assay. A general note: ADP-Glo first removes unused ATP, then detects ADP through luciferase.
Series [5] in a line: Solubility of the compound in FaSSIF. In kind it is physicochemical.
Series [6] can be described thus: Drug level in rat hepatocytes treated with GSK2982772 at 10 uM measured up to 4 hrs. It counts as ADME, cell-based, Hepatocyte. The gist of the method: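 Compound at 10 μM was incubated with hepatocyte suspensions at 1 million cells/mL. Incubation ran at 37°C under 5% CO2:95% O2 for up to 4 h.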
The subject of series [7] is Rattus norvegicus. The description is as §1. It counts as ADME, organism-based. More on the design: dose 2 mg/kg, route oral, time infinity. The following applies: in vivo, BLD = below limit of detection.
Series [8] is described as follows: Clearance in rat at 2 mg/kg, po. The following applies: in vivo. It counts as ADME, organism-based.
Series [9] deals with Rattus norvegicus. Kind of series: Volume of distribution in rat at 2 mg/kg, po. It counts as ADME, organism-based. As to conditions: in vivo.

The compound `CN1C(=O)[C@@H](NC(=O)c2cnn(Cc3ccccc3)c2)COc2ccccc21` displayed an IC50 in series [1] of 63 nM. This compound also came in with a chromatographic logD in series [2] of 4. Besides, in series [3], the AUC(0-inf) turned out to be 2900 ng·h/mL.
`CN1C[C@H](NC(=O)c2cc(Cc3ccccc3)on2)C(=O)N(C)c2ccccc21` yielded an IC50 in series [4] of 5 nM. This compound returned a chromatographic logD in series [2] of 6. In series [3], this compound returned an AUC(0-inf) of 82 ng·h/mL.
For `CN1C(=O)[C@@H](NC(=O)c2cc(Cc3ccccc3)on2)CNc2ccccc21`, the chromatographic logD in series [2] came to 5. In [5], the solubility stood at 97 µg/mL (≈ 258 µM). The compound also showed an area under the curve AUC(0-inf) in series [3] of 800 ng·h/mL.
In turn, `CN1C(=O)[C@@H](NC(=O)c2nnn(Cc3ccccc3)n2)COc2ccccc21` came in with an IC50 in series [4] of 0.079 nM. The same compound yielded a chromatographic logD in series [2] of 5. Besides, the AUC(0-inf) in series [3] stood at 240 ng·h/mL.
In series [1], `CN1C(=O)[C@@H](NC(=O)c2coc(Cc3ccccc3)n2)COc2ccccc21` registered an IC50 of 794 nM. Also, the chromatographic logD in series [2] is 5.4.
Take `CN1C(=O)[C@@H](NC(=O)c2cc(Cc3ccccc3)on2)COc2ccc(-c3cc[nH]n3)cc21`: the IC50 in [4] came out at 1 nM. The same compound displayed an AUC(0-inf) in series [3] of 600 ng·h/mL.
`CC(=O)Nc1ccc2c(c1)N(C)C(=O)[C@@H](NC(=O)c1cc(Cc3ccccc3)on1)CO2` returned an IC50 in series [4] of 0.32 nM. In series [3], this compound showed a total exposure AUC(0-inf) of 450 ng·h/mL.
The compound `CC(C)Cc1cc(C(=O)N[C@H]2COc3ccccc3N(C)C2=O)no1` registered an IC50 in [1] of 1600 nM.
On to `O=C(N[C@H]1COc2ccccc2NC1=O)c1cc(Cc2ccccc2)on1`, for which, in series [3], the AUC(0-inf) was 2200 ng·h/mL.
As for `O=C(N[C@H]1COCCNC1=O)c1cc(Cc2ccccc2)on1`, in series [1], the IC50 was above 10000 nM.
`CN1C(=O)[C@@H](NC(=O)c2cn(Cc3ccccc3)cn2)COc2ccccc21` returned an IC50 in series [4] of 0.4 nM. For the same compound, the chromatographic logD in [2] is 4.2. In series [3], this compound registered an AUC(0-inf) of 660 ng·h/mL.
In [1], `O=C(N[C@H]1CCOc2ccccc2NC1=O)c1cc(Cc2ccccc2)on1` registered an IC50 of 200 nM. For the same compound, the AUC(0-inf) in series [3] amounted to 380 ng·h/mL.
As to `CN(C(=O)c1cc(Cc2ccccc2)on1)[C@H]1COc2ccccc2NC1=O`, the IC50 in [1] is above 10000 nM.
The compound `COC(=O)Nc1ccc2c(c1)N(C)C(=O)[C@@H](NC(=O)c1cc(Cc3ccccc3)on1)CO2` registered an IC50 in series [4] of 0.32 nM. Besides, in [3], the area under the curve AUC(0-inf) was found to be 1100 ng·h/mL.
In [2], `CN1C(=O)[C@@H](NC(=O)c2cc(Cc3ccccc3)on2)CCc2ccccc21` had a chromatographic logD of 6. In series [3], this compound displayed an AUC(0-inf) of 7 ng·h/mL.
For the compound `O=C(N[C@H]1COc2ccccc2N(C2CC2)C1=O)c1cc(Cc2ccccc2)on1`, the IC50 in [1] was above 10000 nM.
`C[C@]1(NC(=O)c2cc(Cc3ccccc3)on2)COc2ccccc2NC1=O` displayed a 50% inhibitory concentration (IC50) in [1] above 10000 nM.
With `CN1C(=O)[C@@H](NC(=O)c2cc(Cc3ccccc3)n(C)n2)COc2ccccc21`, the midpoint of inhibition in series [4], the IC50, lay at 0.4 nM. The same compound came in with a chromatographic logD in [2] of 5.4. This compound also yielded an AUC(0-inf) in [3] of 170 ng·h/mL.
For `CN1C(=O)[C@@H](NC(=O)c2noc(Cc3ccccc3)n2)COc2ccccc21`, the IC50 in series [4] was found to be 0.5 nM. This compound gave a chromatographic logD in series [2] of 5.4. For the same compound, the AUC(0-inf) in series [3] was found to be 33 ng·h/mL.
For `O=C(N[C@@H]1CNc2ccccc2OC1)c1cc(Cc2ccccc2)on1`, the IC50 in series [1] is above 10000 nM.
`CN1C(=O)[C@@H](NC(=O)c2cn(Cc3ccccc3)nn2)COc2ccccc21` had an IC50 in series [4] of 1 nM. In addition, in [2], the chromatographic logD turned out to be 4.6. This compound also gave an AUC(0-inf) in [3] of 1300 ng·h/mL.
For `O=C(O)c1n[nH]c(Cc2ccccc2)n1`, the Drug metabolism entry in [6] is on record as “Metabolite_Detected”.
`CN1C(=O)[C@@H](NC(=O)c2cc(CN3CCCCC3)on2)COc2ccccc21`: the IC50 in [1] was above 10000 nM.
`CCCCCc1cc(C(=O)N[C@H]2COc3ccccc3N(C)C2=O)no1` gave an IC50 in [1] of 100 nM.
Compound `CN1C(=O)[C@@H](NC(=O)c2ncc(Cc3ccccc3)o2)COc2ccccc21` had an IC50 in series [4] of 0.05 nM. The compound also yielded a chromatographic logD in series [2] of 5.6. This compound returned an area under the curve AUC(0-inf) in series [3] of 55 ng·h/mL.
`CN1C(=O)[C@@H](NC(=O)c2cc(Cc3ccccc3)on2)COc2ccc(NS(C)(=O)=O)cc21`: the concentration for half-maximal inhibition (IC50) in [4] came to 0.63 nM.
`CN1C(=O)[C@@H](NC(=O)c2cc(CC3CCCCC3)on2)COc2ccccc21` had an IC50 in series [1] of 251 nM.
In turn, `CN1C(=O)[C@@H](NC(=O)c2ncc(Cc3ccccc3)s2)COc2ccccc21` registered a chromatographic logD in [2] of 6.5.
In turn, `CN1C(=O)[C@@H](NC(=O)c2cc(Cc3ccccc3)ccn2)COc2ccccc21` came in with an IC50 in [4] of 2 nM. This compound had a chromatographic logD in [2] of 6.4.
Regarding `Cc1cc(C(=O)N[C@H]2COc3ccccc3N(C)C2=O)no1`, the IC50 in [1] turned out to be 12600 nM.
Regarding `CN1C(=O)[C@@H](NC(=O)c2cccc(Cc3ccccc3)c2)COc2ccccc21`, the IC50 in series [1] was found to be 251 nM. Further, the chromatographic logD in series [2] was 6.3.
On to `O=C(N[C@H]1COc2ccccc2NC1=O)c1n[nH]c(Cc2ccccc2)n1`, for which, in [6], the Drug metabolism entry was “Metabolite_Detected”.
`O=C(N[C@H]1CO[C@@H]2CCCC[C@H]2NC1=O)c1cc(Cc2ccccc2)on1` yielded an IC50 in series [1] above 10000 nM.
In the case of `CN1C(=O)[C@@H](N)COc2ccccc21`, in series [6], the Drug metabolism result is listed as “Metabolite_Detected”.
`CN1C(=O)[C@@H](NC(=O)c2cc(Cc3ccccc3)on2)CSc2ccccc21` registered a chromatographic logD in series [2] of 6.2. The AUC result in the series on Rattus norvegicus [7] is given as “Bld”.
Consider `CN1C(=O)[C@@H](NC(=O)c2n[nH]c(C(O)c3ccccc3)n2)COc2ccccc21` (some centres not stated), for which, in [6], the Drug metabolism result is on record as “Metabolite_Detected”.
With `O=C(NC1Cc2ccccc2NC1=O)c1cc(Cc2ccccc2)on1` (configuration not stated), the IC50 in series [1] was above 10000 nM.
In [2], `CN1C(=O)[C@@H](NC(=O)c2cc(Cc3ccccc3)on2)COc2ccccc21` gave a chromatographic logD of 5.9. The same compound had a solubility in series [5] of 30 µg/mL (≈ 79.5 µM). This compound also showed an AUC(0-inf) in [3] of 380 ng·h/mL. Besides, the CL/F in series [8] stood at 69 mL/min/kg. In the series on Rattus norvegicus [9], this compound displayed a Vd of 8.5 L/kg.
Consider `CN1C(=O)[C@@H](NC(=O)c2c[nH]c(Cc3ccccc3)n2)COc2ccccc21`, for which, in series [1], the IC50 turned out to be 1260 nM. Besides, the chromatographic logD in series [2] is 3.8.
Regarding `CN1C(=O)[C@@H](NC(=O)c2cc(Cc3ccccc3)on2)COc2ccc(-c3n[nH]c(=O)o3)cc21`, in [4], the IC50 amounted to 0.5 nM. This compound showed a chromatographic logD in [2] of 4.4. This compound had a solubility in series [5] of 8 µg/mL (≈ 17.3 µM). The AUC(0-inf) in series [3] came to 2100 ng·h/mL.
In series [4], `CN1C(=O)[C@@H](NC(=O)c2ncn(Cc3ccccc3)n2)COc2ccccc21` gave an IC50 of 0.63 nM. Further, the chromatographic logD in series [2] was found to be 4.2. In series [3], this compound displayed an AUC(0-inf) of 280 ng·h/mL.
On to `CCN1C(=O)[C@@H](NC(=O)c2cc(Cc3ccccc3)on2)COc2ccccc21`, for which the IC50 in series [1] came to 3160 nM.
In series [4], `CN1C(=O)[C@@H](NC(=O)c2nnc(Cc3ccccc3)o2)COc2ccccc21` returned an IC50 of 0.79 nM. The same compound came in with a chromatographic logD in [2] of 4.9. Moreover, in series [3], the area under the curve AUC(0-inf) amounted to 130 ng·h/mL.
